S1P1 ag pot: S1P1 agonists and agonism potentiators, primary screen, cell-based, primary and confirmation screens, CRE-bla reporter | S1P1 CRE-bla cells, forskolin, beta-lactamase FRET, potentiator mode; S1P1 agonist co-added at EC20, 2 nM; 100% = saturating reference agonist, 0% = basal | activation, % at 9.5 µM | 0.57% of 56,000 active;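 active = activation above a cutoff set at the mean activation of all tested compounds plus 3 SD, cut at about 54% in these data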;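 note: forskolin at 4 µM as EC80 and the EC20 agonist is SEW2871; 100% = SEW2871 at its EC100 plus forskolin at EC80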
S1P3 ag: human S1P3 receptor agonists, primary screen, cell-based, primary and confirmation, NFAT-BLA reporter. Sphingosine 1-phosphate receptor 3 (Homo sapiens), Q99500. 0.1% of 60,000 active. activation, % at 4.5 µM. S1P3 NFAT-BLA reporter cells, agonism, FRET ratio; relative to 1 µM S1P, basal subtracted;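 active = activation above the screen-wide mean plus 3 SD, cut at about 4.5% in these data, passing the limit was not always enough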
Target sequence (Q99500 whole entry, looked up): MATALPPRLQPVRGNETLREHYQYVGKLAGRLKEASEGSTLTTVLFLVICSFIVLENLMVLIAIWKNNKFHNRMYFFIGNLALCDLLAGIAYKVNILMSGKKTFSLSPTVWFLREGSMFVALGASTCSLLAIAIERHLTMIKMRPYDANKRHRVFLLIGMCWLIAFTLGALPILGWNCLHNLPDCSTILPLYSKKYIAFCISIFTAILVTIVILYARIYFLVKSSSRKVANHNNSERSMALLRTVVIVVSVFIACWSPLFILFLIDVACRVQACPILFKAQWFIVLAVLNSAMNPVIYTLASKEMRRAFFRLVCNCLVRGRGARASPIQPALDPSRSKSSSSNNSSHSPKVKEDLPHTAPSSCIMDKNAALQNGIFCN
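Benchmarks: high control 1 µM S1P / System: stable CHO line with human S1P3, Gα16, NFAT-BLA reporter / Dosing: single compound concentration, 4.5 µM final / Timing: 4 h compound at 37 °C, 2 h substrate at RT / Measured by: FRET β-lactamase substrate fluorescence, excitation 405 nm, 460/535 nm emission ratio, background-subtracted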
M1 antag: antagonists of rat M1 muscarinic receptor; B-score at 10 µM; AID 628, 2007; 3.4% of 64,000 active; CHO-M1 cells, Fluo-4 calcium, ACh EC80 antagonist mode; active compounds read low;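 active = calcium fluorescence response, raw or row-and-column corrected B-score, differing from the plate sample mean either way at a set confidence level, mostly lower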
M1 ag: M1 muscarinic receptor agonists, primary screen, CHO-M1 cells, Fluo-4 calcium, agonist mode; AID 626, 2007; Fluo-4 calcium fluorescence; active compounds read high; B-score at 10 µM; 3% of 64,000 active;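 active = fluorescence rise, raw or as B-score row- and column-corrected plate score, outside the 99.7% band of its plate's samples, either direction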
D1 allo mod: D1 CRE-luciferase signal change, two-sided – cell-based, HEK293 D1, dopamine EC30, D1 allosteric modulator project, primary screen; D(1A) dopamine receptor (Homo sapiens), P21728; dopamine EC30 potentiation; actives deviate in either direction; B-score at 10 µM; 5.9% of 58,000 active; AID 641, 2007;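 active = luminescence count or its row- and column-corrected plate score outside the 99.7% band of the plate's sample wells, on either side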
D1 mod confirm: D1 receptor positive allosteric modulators, retest, confirmation, cell-based, HEK293 D1, CRE-luciferase, duplicate; shares compounds with D1 allo mod; dopamine EC30 potentiation; active compounds read high; luminescence at 10 µM; 88% of 2,200 active;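 active = luminescence in either of two replicates above the same-plate mean plus 3 SD of the low-dose dopamine control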
D1 ag no DA: D1 receptor agonism without dopamine, confirmation, mechanism study for D1 allosteric modulator project, cell-based, HEK293 D1, CRE-luciferase, secondary assay 1. AID 646, 2007. 0.8% of 1,900 active. shares compounds with D1 allo mod. luminescence at 10 µM. luminescence, no dopamine; active compounds read high; in the data active = luminescence above about 3900
Isoprot counter: isoproterenol response counter-screen activity for D1 modulators. HEK293 D1 CRE-luciferase, isoproterenol EC30 counter-screen. calls only at 10 µM. AID 647. shares compounds with D1 allo mod. 63% of 2,200 active;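 active = luminescence in either replicate above plate mean of wells with a partly effective reference agonist dose plus 3 SD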;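 note: isoproterenol raises cAMP through native beta-adrenoceptor Gs so signal bypasses D1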
* = called active by the depositor; i = inactive; . = not tested or not shown; + = active, no number. Hits are enriched below; roughly 11% of the tested compounds scored in any of these assays.

SMILES	S1P1 ag pot	S1P3 ag	M1 antag	M1 ag	D1 allo mod	D1 mod confirm	D1 ag no DA	Isoprot counter
COc1cc(Br)cc(-c2nc3c(c(=O)[nH]c(=O)n3Cc3ccccc3)n2C)c1O	.	.	0.12	-0.3	8.2*	26460*	1556	+
N#Cc1cc2ccccc2nc1SCc1ccccn1	-3	0	0.56	1.8	4.4*	8624*	.	+
COCCNC(C)C(=O)Nc1ccc(Br)cc1 (stereo not given)	6	-1	1.1	0.28	-0.23	.	.	.
CC(=O)c1cccc(NC2c3ncccc3C(=O)N2Cc2ccco2)c1 (stereo not given)	-8	0	1.1	1.1	20*	19736*	.	+
CCCn1nc(NC(=O)c2ccncc2)c2cc3ccccc3nc21	3	-1	-1.1	0.76	8.4*	12660*	.	+
O=C(CC1(O)C(=O)Nc2cc(Cl)cc(Cl)c21)c1ccncc1 (stereo not given)	26	-2	.	.	3.5*	7604	1960	i
Cc1ccc(CC(=O)N2CCC(c3nc4c(nnn4Cc4ccccc4)c(=O)[nH]3)CC2)cc1	-6	-2	0.82	0.25	4.9*	7652	1488	i
Cc1cc(Nc2ccc(Br)cc2F)n2nc(C)nc2n1	-41	0	0.42	-0.38	.	.	.	.
O=C(NCc1ccco1)c1cc2sccc2n1Cc1ccccc1	-22	0	-1	0.68	.	.	.	.
O=c1[nH]c2ccsc2c(=O)n1-c1ccc(F)c(Cl)c1	.	.	1	0	8.3*	14224*	1628	+
CCOC(=O)C1C(c2cccc(Cl)c2Cl)NC(=O)NC1(O)C(F)(F)F (stereo not given)	.	.	-0.35	0.018	0.67	.	.	.
CC(C)Cn1c(NCCN(C)C)nc2c1c(=O)[nH]c(=O)n2C	-6	0	0.95	-0.13	-0.27	.	.	.
Cc1ccc(C)c(OCCOCCN2CCOCC2)c1	-9	-1	0.5	-0.48	-1.4	.	.	.
Cc1c2c(nc3c(C(=O)NC4CCCCC4C)cnn13)CCCC2 (stereo not given)	.	.	0.27	0.18	8.2*	10904*	.	+
COc1ccc(Cc2nnc(-c3cccc(C)c3)o2)cc1OC	-6	0	0.16	-1.9	4.3*	13948*	1620	+
CCCCCn1c(Sc2ncccn2)nc2c1c(=O)[nH]c(=O)n2C	-13	-1	1.1	0.42	20*	25988*	1676	+
O=C(Nc1c(F)c(F)c(F)c(F)c1F)C1CCCCC1	-21	0	-0.34	0.03	-0.6	.	.	.
CCN(C1CCCCC1)S(=O)(=O)c1ccc(S(=O)(=O)NCCc2ccncc2)cc1	2	1	0.43	0.85	-0.11	.	.	.
CC(=O)NCCN=C(C)c1sc2ccccc2c1O	-4	-1	-0.18	0.03	-0.044	.	.	.
CCCCSc1nc2c(cc1C#N)CCC2	10	-1	-0.1	0.57	2.1	.	.	.
Cc1cc(C)cc(-n2nnc(C(=O)NCc3ccccc3Cl)c2N)c1	-27	-1	0.93	0.18	-0.15	.	.	.
COc1cc(-c2nc(-c3ccccn3)no2)cc(OC)c1OC	-55	-1	0.34	0.11	.	.	.	.
COc1cc(C(=O)Nc2ccc(-c3nc4cc(C)ccc4o3)c(O)c2)cc(OC)c1OC	-20	-1	-0.0059	1	3.1*	5096	.	i
COc1ccc(CCNc2oc(Cc3cccc4ccccc34)nc2C#N)cc1OC	8	-2	0.29	-0.0028	0.18	.	.	.
CCOC(=O)c1nn(-c2ccccc2)c(C(=O)OCC)c1N	-6	1	0.58	0.054	11*	15940*	1480	+
SMILES	S1P1 ag pot	S1P3 ag	M1 antag	M1 ag	D1 allo mod	D1 mod confirm	D1 ag no DA	Isoprot counter
COC(=O)C1=CN(C)C=C(C(=O)OC)C1c1ccsc1	-43	1	0.89	-0.071	.	.	.	.
CNc1nc(C)c(C#N)c(-c2ccccc2)c1C(C)=O	-14	1	-0.0038	0.19	5.8*	12136*	1680	i
O=S(=O)(N1CCOCC1)n1nnc2ccccc21	-53	0	0.95	0.75	0.34	.	.	.
Cn1c(Cn2nnc3ccccc32)nnc1SCC(=O)c1ccc(F)cc1	11	0	-1.2	-0.06	-0.027	.	.	.
CCC1(c2ccccc2)NC(=O)N(CC(=O)Nc2cccc(C#N)c2)C1=O (stereo not given)	0	0	1	0.051	-0.018	.	.	.
Cc1cccc(CCNS(=O)(=O)c2cnc[nH]2)c1	4	-1	-0.25	0.031	4.4*	5408	1484	i
CN=C1c2ccccc2CN1c1cccc(C(=O)OC)c1	1	-2	-0.55	0.96	13*	19796*	1756	+
Cc1nc(NCc2ccco2)c2oc3ccccc3c2n1	.	.	-0.41	-1	6*	11576*	.	+
Cc1ccc(C2CC(c3ccco3)n3nc(N)nc3N2)cc1 (stereo not given)	10	-2	-0.1	0.42	.	.	.	.
O=C(O)c1cc(S(=O)(=O)NCc2ccco2)c(Cl)cc1Cl	-21	-2	0.46	-0.075	-0.49	.	.	.
COc1cc2c(cc1OC)CN(Cc1cccs1)CC2	-19	0	.	.	-4.6	.	.	.
CC(C)Cc1cc(C(=O)NCCCN2CCOCC2)no1	-24	0	0.2	0.21	.	.	.	.
CCOC(=O)c1[nH]c(C)c(C(=O)NC2CCN(C(=O)OCC)CC2)c1C	-21	0	-0.19	0.033	2.1*	5396	1508	i
COc1cccc(C2=NOC(C(=O)Nc3cccc(C(C)=O)c3)C2)c1OC (stereo not given)	-8	1	-1	1.6	3.6*	4760	1744	i
COc1ccc(NC(=O)c2ccc(NS(=O)(=O)c3c(C)noc3C)cc2)cc1OC	0	0	-0.31	0.027	8.8*	5712*	1524	i
C/C(Cl)=C/Cn1c(N2CCCC2)nc2c1c(=O)n(C)c(=O)n2C	-12	8.7*	-0.017	-0.31	8.5*	7912*	.	i
COC(=O)c1ccc(CSc2nc3c(cnn3-c3ccc(F)cc3)c(=O)[nH]2)o1	.	.	-0.14	-0.21	5.3*	9428*	1608	i

Source: PubChem (several laboratories)
